# Test system: Toxoplasma gondii
# Assay: Antimicrobial activity against Toxoplasma gondii isolate PSP-2005-MUP infected in human MRC-5 cells after 72 hrs by ELISA
# Format: functional, organism-based
# Details: MRC5, 72 h
# In short: (§1)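 Confluent MRC-5 fibroblasts (3.5 x 10^4 to 4 x 10^4 cells/well) inoculated with tachyzoites freshly harvested from THP-1 cultures, 0.4 to 1 tachyzoite/10 cells adjusted per strain for nonconfluent foci at 72 h. Drugs (stock 1 mg/ml in 50% methanol-50% acetone, diluted in RPMI) added 3 h post-inoculation, four to eight replicate wells per dilution. Cultures incubated 72 h.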
row,Compound,IC50 [µg/mL]
1,O=C1C(O)=C([C@H]2CC[C@H](c3ccc(Cl)cc3)CC2)C(=O)c2ccccc21 [ATOVAQUONE],0.06
2,CCc1nc(N)nc(N)c1-c1ccc(Cl)cc1 [PYRIMETHAMINE],0.14
3,Nc1ccc(S(=O)(=O)Nc2ncccn2)cc1 [SULFADIAZINE],18.8

# Test system: Toxoplasma gondii
# Assay: Antimicrobial activity against Toxoplasma gondii isolate RMS-2001-MAU infected in human MRC-5 cells after 72 hrs by ELISA
# Format: functional, organism-based
# Details: MRC5, 72 h
# In short: as §1
row,Compound,IC50 [µg/mL]
1,O=C1C(O)=C([C@H]2CC[C@H](c3ccc(Cl)cc3)CC2)C(=O)c2ccccc21 [ATOVAQUONE],0.06
2,CCc1nc(N)nc(N)c1-c1ccc(Cl)cc1 [PYRIMETHAMINE],0.12
3,Nc1ccc(S(=O)(=O)Nc2ncccn2)cc1 [SULFADIAZINE],> 50

# Test system: Toxoplasma gondii
# Assay: Antimicrobial activity against Toxoplasma gondii RH harboring DHPS Ex2, E474D/Ex4, R560K/Ex5, 580 sil Gly; A597E/627 sil Glu mutant gene and DHFR Ex3, 156 sil Leu mutant gene infected in human MRC-5 cells after 72 hrs by ELISA
# Format: functional, organism-based
# Details: MRC5, 72 h
# In short: (§2)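 Tachyzoites freshly harvested from THP-1 cultures inoculated at 0.4 to 1 tachyzoite/10 cells, adjusted per strain, onto confluent MRC-5 fibroblasts. Drugs were stocked at 1 mg/ml in 50% methanol-50% acetone, diluted in RPMI, and added 3 h post-inoculation in four to eight replicate wells. Incubation was 72 h, then methanol fixation. Read-out was ELISA with rabbit anti-Toxoplasma serum and peroxidase anti-rabbit conjugate, TMB substrate, OD 405 nm. IC50 came from linear regression of OD versus log concentration; experiments were run in duplicate.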
row,Compound,IC50 [µg/mL]
1,O=C1C(O)=C([C@H]2CC[C@H](c3ccc(Cl)cc3)CC2)C(=O)c2ccccc21 [ATOVAQUONE],0.05
2,CCc1nc(N)nc(N)c1-c1ccc(Cl)cc1 [PYRIMETHAMINE],0.1
3,Nc1ccc(S(=O)(=O)Nc2ncccn2)cc1 [SULFADIAZINE],6.52

# Test system: Toxoplasma gondii
# Assay: Antimicrobial activity against Toxoplasma gondii isolate RMS-2003-DJO infected in human MRC-5 cells after 72 hrs by ELISA
# Format: functional, organism-based
# Details: MRC5, 72 h
# In short: as §1
row,Compound,IC50 [µg/mL]
1,O=C1C(O)=C([C@H]2CC[C@H](c3ccc(Cl)cc3)CC2)C(=O)c2ccccc21 [ATOVAQUONE],0.08
2,CCc1nc(N)nc(N)c1-c1ccc(Cl)cc1 [PYRIMETHAMINE],0.09
3,Nc1ccc(S(=O)(=O)Nc2ncccn2)cc1 [SULFADIAZINE],4.9

# Test system: Toxoplasma gondii
# Assay: Antimicrobial activity against Toxoplasma gondii NED infected in human MRC-5 cells after 72 hrs by ELISA
# Format: functional, organism-based
# Details: MRC5, 72 h
# In short: as §1
row,Compound,IC50 [µg/mL]
1,O=C1C(O)=C([C@H]2CC[C@H](c3ccc(Cl)cc3)CC2)C(=O)c2ccccc21 [ATOVAQUONE],0.03
2,CCc1nc(N)nc(N)c1-c1ccc(Cl)cc1 [PYRIMETHAMINE],0.19
3,Nc1ccc(S(=O)(=O)Nc2ncccn2)cc1 [SULFADIAZINE],9.25

# Test system: Toxoplasma gondii
# Assay: Antimicrobial activity against Toxoplasma gondii ENT harboring DHPS Ex2, E474D/Ex3, 156 sil Leu/Ex4, R560K/Ex5, 580 sil Gly/A597E/627 sil Glu mutant gene and DHFR Ex3, 156 sil Leu mutant gene infected in human MRC-5 cells after 72 hrs by ELISA
# Format: functional, organism-based
# Details: MRC5, 72 h
# In short: as §2
row,Compound,IC50 [µg/mL]
1,O=C1C(O)=C([C@H]2CC[C@H](c3ccc(Cl)cc3)CC2)C(=O)c2ccccc21 [ATOVAQUONE],0.07
2,CCc1nc(N)nc(N)c1-c1ccc(Cl)cc1 [PYRIMETHAMINE],0.34
3,Nc1ccc(S(=O)(=O)Nc2ncccn2)cc1 [SULFADIAZINE],4.28

# Test system: Toxoplasma gondii
# Assay: Antimicrobial activity against Toxoplasma gondii isolate RMS-1994-LEF harboring DHPS Ex2, E474D/Ex4, R560K/Ex5, 580 sil Gly; A597E/627 sil Glu mutant gene and DHFR Ex3, 204 sil Ala mutant gene infected in human MRC-5 cells after 72 hrs by ELISA
# Format: functional, organism-based
# Details: MRC5, 72 h
# In short: as §2
row,Compound,IC50 [µg/mL]
1,O=C1C(O)=C([C@H]2CC[C@H](c3ccc(Cl)cc3)CC2)C(=O)c2ccccc21 [ATOVAQUONE],0.04
2,CCc1nc(N)nc(N)c1-c1ccc(Cl)cc1 [PYRIMETHAMINE],0.07
3,Nc1ccc(S(=O)(=O)Nc2ncccn2)cc1 [SULFADIAZINE],9.65

# Test system: Toxoplasma gondii
# Assay: Antimicrobial activity against Toxoplasma gondii isolate RMS-1995-ABE harboring DHPS Ex5, A587V mutant gene infected in human MRC-5 cells after 72 hrs by ELISA
# Format: functional, organism-based
# Details: MRC5, 72 h
# In short: as §2
row,Compound,IC50 [µg/mL]
1,O=C1C(O)=C([C@H]2CC[C@H](c3ccc(Cl)cc3)CC2)C(=O)c2ccccc21 [ATOVAQUONE],0.11
2,CCc1nc(N)nc(N)c1-c1ccc(Cl)cc1 [PYRIMETHAMINE],0.17
3,Nc1ccc(S(=O)(=O)Nc2ncccn2)cc1 [SULFADIAZINE],> 50

# Test system: Toxoplasma gondii
# Assay: Antimicrobial activity against Toxoplasma gondii isolate TRS-2004-REV infected in human MRC-5 cells after 72 hrs by ELISA
# Format: functional, organism-based
# Details: MRC5, 72 h
# In short: as §1
row,Compound,IC50 [µg/mL]
1,O=C1C(O)=C([C@H]2CC[C@H](c3ccc(Cl)cc3)CC2)C(=O)c2ccccc21 [ATOVAQUONE],0.07
2,CCc1nc(N)nc(N)c1-c1ccc(Cl)cc1 [PYRIMETHAMINE],0.18
3,Nc1ccc(S(=O)(=O)Nc2ncccn2)cc1 [SULFADIAZINE],6.26

# Test system: Toxoplasma gondii
# Assay: Antimicrobial activity against Toxoplasma gondii ME49 infected in human MRC-5 cells infected in human MRC-5 cells after 72 hrs by ELISA
# Format: functional, organism-based
# Details: ME49, MRC5, 72 h
# In short: as §1
row,Compound,IC50 [µg/mL]
1,O=C1C(O)=C([C@H]2CC[C@H](c3ccc(Cl)cc3)CC2)C(=O)c2ccccc21 [ATOVAQUONE],0.05
2,CCc1nc(N)nc(N)c1-c1ccc(Cl)cc1 [PYRIMETHAMINE],0.09
3,Nc1ccc(S(=O)(=O)Nc2ncccn2)cc1 [SULFADIAZINE],6.55

# Test system: Toxoplasma gondii
# Assay: Antimicrobial activity against Toxoplasma gondii isolate RMS-2005-HAG infected in human MRC-5 cells after 72 hrs by ELISA
# Format: functional, organism-based
# Details: MRC5, 72 h
# In short: as §1
row,Compound,IC50 [µg/mL]
1,O=C1C(O)=C([C@H]2CC[C@H](c3ccc(Cl)cc3)CC2)C(=O)c2ccccc21 [ATOVAQUONE],0.04
2,CCc1nc(N)nc(N)c1-c1ccc(Cl)cc1 [PYRIMETHAMINE],0.11
3,Nc1ccc(S(=O)(=O)Nc2ncccn2)cc1 [SULFADIAZINE],6.7

# Test system: Toxoplasma gondii
# Assay: Antimicrobial activity against Toxoplasma gondii isolate GRE-1995-MAE infected in human MRC-5 cells after 72 hrs by ELISA
# Format: functional, organism-based
# Details: MRC5, 72 h
# In short: as §1
row,Compound,IC50 [µg/mL]
1,O=C1C(O)=C([C@H]2CC[C@H](c3ccc(Cl)cc3)CC2)C(=O)c2ccccc21 [ATOVAQUONE],0.03
2,CCc1nc(N)nc(N)c1-c1ccc(Cl)cc1 [PYRIMETHAMINE],0.11
3,Nc1ccc(S(=O)(=O)Nc2ncccn2)cc1 [SULFADIAZINE],14.9

# Test system: Toxoplasma gondii
# Assay: Antimicrobial activity against Toxoplasma gondii isolate GUY-2003-MEL harboring DHPS Ex2, E474D/Ex4, R560K/Ex5, 580 sil Gly/ A597E/627 sil Glu mutant gene and DHFR Ex2, 145 sil Val mutant gene infected in human MRC-5 cells after 72 hrs by ELISA
# Format: functional, organism-based
# Details: MRC5, 72 h
# In short: as §2
row,Compound,IC50 [µg/mL]
1,O=C1C(O)=C([C@H]2CC[C@H](c3ccc(Cl)cc3)CC2)C(=O)c2ccccc21 [ATOVAQUONE],0.04
2,CCc1nc(N)nc(N)c1-c1ccc(Cl)cc1 [PYRIMETHAMINE],0.25
3,Nc1ccc(S(=O)(=O)Nc2ncccn2)cc1 [SULFADIAZINE],5.35

# Test system: Toxoplasma gondii
# Assay: Antimicrobial activity against Toxoplasma gondii isolate GRE-1998-TRA infected in human MRC-5 cells after 72 hrs by ELISA
# Format: functional, organism-based
# Details: MRC5, 72 h
# In short: as §1
row,Compound,IC50 [µg/mL]
1,O=C1C(O)=C([C@H]2CC[C@H](c3ccc(Cl)cc3)CC2)C(=O)c2ccccc21 [ATOVAQUONE],0.05
2,CCc1nc(N)nc(N)c1-c1ccc(Cl)cc1 [PYRIMETHAMINE],0.39
3,Nc1ccc(S(=O)(=O)Nc2ncccn2)cc1 [SULFADIAZINE],16.8

# Test system: Toxoplasma gondii
# Assay: Antimicrobial activity against Toxoplasma gondii B1 harboring DHPS Ex2, E474D/Ex4, R560K/Ex5, 580 sil Gly/ A597E/627 sil Glu mutant gene and DHFR Ex3, 156 sil Leu mutant gene infected in human MRC-5 cells after 72 hrs by ELISA
# Format: functional, organism-based
# Details: B1, MRC5, 72 h
# In short: as §2
row,Compound,IC50 [µg/mL]
1,O=C1C(O)=C([C@H]2CC[C@H](c3ccc(Cl)cc3)CC2)C(=O)c2ccccc21 [ATOVAQUONE],0.1
2,CCc1nc(N)nc(N)c1-c1ccc(Cl)cc1 [PYRIMETHAMINE],0.35
3,Nc1ccc(S(=O)(=O)Nc2ncccn2)cc1 [SULFADIAZINE],> 50

# Test system: Toxoplasma gondii
# Assay: Antimicrobial activity against Toxoplasma gondii isolate TOU-1998-TRI infected in human MRC-5 cells after 72 hrs by ELISA
# Format: functional, organism-based
# Details: MRC5, 72 h
# In short: as §1
row,Compound,IC50 [µg/mL]
1,O=C1C(O)=C([C@H]2CC[C@H](c3ccc(Cl)cc3)CC2)C(=O)c2ccccc21 [ATOVAQUONE],0.07
2,CCc1nc(N)nc(N)c1-c1ccc(Cl)cc1 [PYRIMETHAMINE],0.15
3,Nc1ccc(S(=O)(=O)Nc2ncccn2)cc1 [SULFADIAZINE],2.95
